ChEMBL document CHEMBL3407432, “Fused heterocycles bearing bridgehead nitrogen as potent HIV-1 NNRTIs. Part 3: optimization of [1,2,4]triazolo[1,5-a]pyrimidine core via structure-based and physicochemical property-driven approaches” (Eur J Med Chem, 2015)
Values after ≈ are worked out from the molar mass of the structure shown.

tested on: not listed separately; assay: Selectivity index, ratio of CC50 for mock-infected human MT4 cells to EC50 for HIV1 RES056 expressing reverse transcriptase K103N + Y181C double mutant; format: toxicity, cell-based; settings: read-out: Ratio CC50/EC50

Q: Which selectivity ratio does the source give for `Cc1cc(C)c(Oc2cc(NC3CCN(Cc4ccccc4F)CC3)nc3ncnn23)c(C)c1` here?
A: The selectivity ratio was < 1.

Q: Which selectivity ratio does the source give for `Cc1cc(C)c(Oc2cc(NC3CCN(Cc4c(F)cccc4F)CC3)nc3ncnn23)c(C)c1` here?
A: Its selectivity ratio is < 1.

Q: For `Cc1cc(C)c(Oc2cc(NC3CCN(CC(=O)Nc4ccc(C(=O)O)cc4Br)CC3)nc3ncnn23)c(C)c1`, which selectivity ratio is on record?
A: The selectivity ratio was < 1.

Q: With `Cc1cc(C)c(Oc2cc(NC3CCN(Cc4cccc(Cl)c4)CC3)nc3ncnn23)c(C)c1` as the molecule, how does the selectivity ratio read?
A: The selectivity ratio was < 1.

Q: With `Cc1cc(C)c(Oc2cc(NC3CCN(Cc4ccc(S(C)(=O)=O)cc4)CC3)nc3ncnn23)c(C)c1` as the molecule, how does the selectivity ratio read?
A: The selectivity ratio was 2.

Q: With `COC(=O)c1ccc(CN2CCC(Nc3cc(Oc4c(C)cc(C)cc4C)n4ncnc4n3)CC2)cc1` as the molecule, how does the selectivity ratio read?
A: Its selectivity ratio is < 1.

Q: For `Cc1cc(C)c(Oc2cc(NC3CCN(Cc4ccc(S(N)(=O)=O)cc4)CC3)nc3ncnn23)c(C)c1`, which selectivity ratio is on record?
A: The selectivity ratio was 2.

Q: For `Cc1cc(C)c(Oc2cc(NC3CCN(Cc4cccc(C#N)c4)CC3)nc3ncnn23)c(C)c1`, which selectivity ratio is on record?
A: Its selectivity ratio is < 1.

Q: Which selectivity ratio does the source give for `COC(=O)c1ccc(NC(=O)CN2CCC(Nc3cc(Oc4c(C)cc(C)cc4C)n4ncnc4n3)CC2)c(Cl)c1` here?
A: Its selectivity ratio is < 1.

Q: With `Cc1cc(C)c(Oc2cc(NC3CCN(Cc4ccc(C#N)cc4)CC3)nc3ncnn23)c(C)c1` as the molecule, how does the selectivity ratio read?
A: Its selectivity ratio is < 1.

tested on: not listed separately; assay: Selectivity index, ratio of CC50 for mock-infected human MT4 cells to EC50 for HIV1 3B infected in human MT4 cells; format: toxicity, cell-based; settings: mock-infected MT4 cells and MT4 cells infected with HIV1 3B, read-out: Ratio CC50/EC50

Q: Which selectivity ratio does the source give for `Nc1ccn([C@@H]2CS[C@H](CO)O2)c(=O)n1` [LAMIVUDINE] here?
A: Its selectivity ratio is > 39.

Q: Which selectivity ratio does the source give for `Cc1cc(C)c(Oc2cc(NC3CCN(Cc4ccccc4F)CC3)nc3ncnn23)c(C)c1` here?
A: Its selectivity ratio is 520.

Q: With `Cc1cc(C)c(Oc2cc(NC3CCN(Cc4c(F)cccc4F)CC3)nc3ncnn23)c(C)c1` as the molecule, how does the selectivity ratio read?
A: The selectivity ratio was 57.

Q: With `Cc1cc(C)c(Oc2cc(NC3CCN(CC(=O)Nc4ccc(C(=O)O)cc4Br)CC3)nc3ncnn23)c(C)c1` as the molecule, how does the selectivity ratio read?
A: Its selectivity ratio is 39.

Q: Which selectivity ratio does the source give for `Cc1cc(C)c(Oc2cc(NC3CCN(Cc4cccc(Cl)c4)CC3)nc3ncnn23)c(C)c1` here?
A: Its selectivity ratio is 1640.

Q: For `O=c1[nH]cnc2c1ncn2[C@H]1CC[C@@H](CO)O1` [DIDANOSINE], which selectivity ratio is on record?
A: Its selectivity ratio is > 9.

Q: Which selectivity ratio does the source give for `Cc1cc(C)c(Oc2cc(NC3CCN(Cc4ccc(S(C)(=O)=O)cc4)CC3)nc3ncnn23)c(C)c1` here?
A: The selectivity ratio was 2550.

Q: With `COC(=O)c1ccc(CN2CCC(Nc3cc(Oc4c(C)cc(C)cc4C)n4ncnc4n3)CC2)cc1` as the molecule, how does the selectivity ratio read?
A: Its selectivity ratio is 686.

Q: With `Cc1cc(C)c(Oc2cc(NC3CCN(Cc4ccc(S(N)(=O)=O)cc4)CC3)nc3ncnn23)c(C)c1` as the molecule, how does the selectivity ratio read?
A: The selectivity ratio was 1890.

Q: With `Cc1cc(C)c(Oc2cc(NC3CCN(Cc4cccc(C#N)c4)CC3)nc3ncnn23)c(C)c1` as the molecule, how does the selectivity ratio read?
A: The selectivity ratio was 1320.

Q: For `COC(=O)c1ccc(NC(=O)CN2CCC(Nc3cc(Oc4c(C)cc(C)cc4C)n4ncnc4n3)CC2)c(Cl)c1`, which selectivity ratio is on record?
A: The selectivity ratio was 315.

Q: Which selectivity ratio does the source give for `Cc1cc(C)c(Oc2cc(NC3CCN(Cc4ccc(C#N)cc4)CC3)nc3ncnn23)c(C)c1` here?
A: The selectivity ratio was 689.

tested on: Human immunodeficiency virus 1; assay: Antiviral activity against HIV1 RES056 expressing reverse transcriptase K103N + Y181C double mutant infected in human MT4 cells assessed as reduction in virus-induced cytopathic effect after 5 days by MTT assay; format: functional, organism-based; settings: Human immunodeficiency virus 1, RES056, MT4, 120 h
Procedure, shortened: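 MT-4 cells resuspended at 6 × 10⁵ cells/mL, infected with HIV-1 RES056 stock at 100–300 CCID50, compound in serial five-fold dilutions in triplicate wells alongside mock-infected wells. Viability read by MTT after 5 days.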

Q: With `Cc1cc(C)c(Oc2cc(NC3CCN(Cc4ccccc4F)CC3)nc3ncnn23)c(C)c1` as the molecule, how does the EC50 read?
A: Its EC50 is > 25000 nM.

Q: Which EC50 does the source give for `Cc1cc(C)c(Oc2cc(NC3CCN(Cc4c(F)cccc4F)CC3)nc3ncnn23)c(C)c1` here?
A: The EC50 was > 25000 nM.

Q: With `Cc1cc(C)c(Oc2cc(NC3CCN(CC(=O)Nc4ccc(C(=O)O)cc4Br)CC3)nc3ncnn23)c(C)c1` as the molecule, how does the EC50 read?
A: Its EC50 is > 89000 nM.

Q: With `Cc1cc(C)c(Oc2cc(NC3CCN(Cc4cccc(Cl)c4)CC3)nc3ncnn23)c(C)c1` as the molecule, how does the EC50 read?
A: Its EC50 is > 20000 nM.

Q: Which EC50 does the source give for `Cc1cc(C)c(Oc2cc(NC3CCN(Cc4ccc(S(C)(=O)=O)cc4)CC3)nc3ncnn23)c(C)c1` here?
A: The EC50 was 13000 nM.

Q: For `Cc1cn([C@H]2C[C@H](N=[N+]=[N-])[C@@H](CO)O2)c(=O)[nH]c1=O` [ZIDOVUDINE], which EC50 is on record?
A: The EC50 was 10 nM.

Q: Which EC50 does the source give for `COC(=O)c1ccc(CN2CCC(Nc3cc(Oc4c(C)cc(C)cc4C)n4ncnc4n3)CC2)cc1` here?
A: Its EC50 is > 10000 nM.

Q: Which EC50 does the source give for `Cc1cc(C)c(Oc2cc(NC3CCN(Cc4ccc(S(N)(=O)=O)cc4)CC3)nc3ncnn23)c(C)c1` here?
A: The EC50 was 22000 nM.

Q: For `Cc1cc(C)c(Oc2cc(NC3CCN(Cc4cccc(C#N)c4)CC3)nc3ncnn23)c(C)c1`, which EC50 is on record?
A: Its EC50 is > 25000 nM.

Q: For `COC(=O)c1ccc(NC(=O)CN2CCC(Nc3cc(Oc4c(C)cc(C)cc4C)n4ncnc4n3)CC2)c(Cl)c1`, which EC50 is on record?
A: The EC50 was > 86000 nM.

Q: For `Cc1cc(C)c(Oc2cc(NC3CCN(Cc4ccc(C#N)cc4)CC3)nc3ncnn23)c(C)c1`, which EC50 is on record?
A: The EC50 was > 14000 nM.

Q: With `Cc1ccnc2c1NC(=O)c1cccnc1N2C1CC1` [NEVIRAPINE] as the molecule, how does the EC50 read?
A: The EC50 was ≥ 7600 nM.

molecular target: Human immunodeficiency virus type 1 reverse transcriptase (Human immunodeficiency virus 1, UniProt Q72547); assay: Inhibition of HIV1 reverse transcriptase assessed as reduction in biotin-labeled dUTP incorporation into DNA after 1 hr using poly(A) x oligo(dT)15 template/primer hybrid, digoxigenin and biotin-labeled nucleotides; settings: not given
Procedure, shortened: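 Recombinant HIV-1 RT, colorimetric ELISA kit. Poly(A)·oligo(dT)15 template/primer with biotin- and DIG-labelled dNTPs in lysis buffer ± inhibitor, 1 h at 37 °C. Serial five-fold dilutions tested. IC50 is the concentration halving labelled dUTP incorporation.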

Q: For `Cc1cc(C)c(Oc2cc(NC3CCN(Cc4ccc(S(C)(=O)=O)cc4)CC3)nc3ncnn23)c(C)c1`, which IC50 is on record?
A: Its IC50 is 500 nM.

tested on: Human immunodeficiency virus 1; assay: Antiviral activity against HIV1 3B infected in human MT4 cells assessed as reduction in virus-induced cytopathic effect after 5 days by MTT assay; format: functional, organism-based; settings: Human immunodeficiency virus 1, 3B, MT4, 120 h
Procedure, shortened: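 MT-4 cells at 6 × 10⁵ cells/mL infected with HIV-1 IIIB stock at 100-300 CCID50. Test compounds added as serial five-fold dilutions in triplicate wells. Viability of infected cells read spectrophotometrically by MTT 5 days after infection. Values are the mean ± SD of at least two parallel tests.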

Q: For `Cc1cc(C#N)cc(C)c1Oc1nc(Nc2ccc(C#N)cc2)nc(N)c1Br` [ETRAVIRINE], which EC50 is on record?
A: Its EC50 is 1.8 nM.

Q: Which EC50 does the source give for `O=C1Nc2ccc(Cl)cc2[C@@](C#CC2CC2)(C(F)(F)F)O1` [EFAVIRENZ] here?
A: Its EC50 is 6.3 nM.

Q: For `Cc1cc(C)c(Oc2cc(NC3CCN(Cc4ccccc4F)CC3)nc3ncnn23)c(C)c1`, which EC50 is on record?
A: The EC50 was 48 nM.

Q: For `Cc1cc(C)c(Oc2cc(NC3CCN(Cc4c(F)cccc4F)CC3)nc3ncnn23)c(C)c1`, which EC50 is on record?
A: The EC50 was 439 nM.

Q: With `Cc1cc(C)c(Oc2cc(NC3CCN(CC(=O)Nc4ccc(C(=O)O)cc4Br)CC3)nc3ncnn23)c(C)c1` as the molecule, how does the EC50 read?
A: The EC50 was 2280 nM.

Q: With `Cc1cc(C)c(Oc2cc(NC3CCN(Cc4cccc(Cl)c4)CC3)nc3ncnn23)c(C)c1` as the molecule, how does the EC50 read?
A: The EC50 was 12 nM.

Q: With `Cc1cc(C)c(Oc2cc(NC3CCN(Cc4ccc(S(C)(=O)=O)cc4)CC3)nc3ncnn23)c(C)c1` as the molecule, how does the EC50 read?
A: The EC50 was 8.1 nM.

Q: For `COC(=O)c1ccc(CN2CCC(Nc3cc(Oc4c(C)cc(C)cc4C)n4ncnc4n3)CC2)cc1`, which EC50 is on record?
A: The EC50 was 15 nM.

Q: For `Cc1cc(C)c(Oc2cc(NC3CCN(Cc4ccc(S(N)(=O)=O)cc4)CC3)nc3ncnn23)c(C)c1`, which EC50 is on record?
A: Its EC50 is 27 nM.

Q: Which EC50 does the source give for `Cc1cc(C)c(Oc2cc(NC3CCN(Cc4cccc(C#N)c4)CC3)nc3ncnn23)c(C)c1` here?
A: The EC50 was 19 nM.

Q: Which EC50 does the source give for `COC(=O)c1ccc(NC(=O)CN2CCC(Nc3cc(Oc4c(C)cc(C)cc4C)n4ncnc4n3)CC2)c(Cl)c1` here?
A: The EC50 was 277 nM.

Q: Which EC50 does the source give for `Cc1cc(C)c(Oc2cc(NC3CCN(Cc4ccc(C#N)cc4)CC3)nc3ncnn23)c(C)c1` here?
A: Its EC50 is 20 nM.

tested on: not listed separately; assay: Lipophilicity, log P of the compound at pH 7.0 by HPLC method; format: physicochemical; settings: buffer
Procedure, shortened: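 Log P measured at pH 7 by HPLC, in duplicate.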

Q: With `Cc1cc(C#N)cc(C)c1Oc1nc(Nc2ccc(C#N)cc2)nc(N)c1Br` [ETRAVIRINE] as the molecule, how does the logP read?
A: Its logP is > 5.

Q: With `Cc1cc(C)c(Oc2cc(NC3CCN(Cc4ccc(S(C)(=O)=O)cc4)CC3)nc3ncnn23)c(C)c1` as the molecule, how does the logP read?
A: The logP was 1.91.

tested on: not listed separately; assay: Solubility in water at pH 7.0 after 2 hrs by HPLC-UV method; format: physicochemical; settings: not given
Procedure, shortened: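 DMSO stock spiked into purified water to 1% final DMSO. Shaken 2 h at 3000 rpm at room temperature, left 1 h, then filtered through a 0.22 membrane. Filtrate quantified by HPLC-UV on a C18 column (150 × 4.6 mm) with MeOH/water 85/15 at 1.0 mL/min. Measured at pH 7, in duplicate.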

Q: With `Cc1cc(C#N)cc(C)c1Oc1nc(Nc2ccc(C#N)cc2)nc(N)c1Br` [ETRAVIRINE] as the molecule, how does the solubility at 2 h read?
A: The solubility at 2 h was < 1 µg/mL.

Q: For `Cc1cc(C)c(Oc2cc(NC3CCN(Cc4ccc(S(C)(=O)=O)cc4)CC3)nc3ncnn23)c(C)c1`, which solubility at 2 h is on record?
A: Its solubility at 2 h is 10.3 µg/mL (≈ 19.8 µM).
